Source: ChEMBL document CHEMBL4152363, “Andrographolide derivative as STAT3 inhibitor that protects acute liver damage in mice” (Bioorg Med Chem, 2018)
pEC50: −log10 of the molar value. Activity calls are given as the source filed them. The calls are words filed in the database; no cut-off is given here.

Experiments:
[1] = target: T1, Signal transducer and activator of transcription 3 (Homo sapiens, UniProt P40763); experiment: Inhibition of IFNgamma-stimulated STAT3 activation in human AD293 cells incubated with IFNgamma for 16 hrs followed by compound addition measured after 24 hrs by luciferase reporter gene assay; assay type: cell-based
T1 sequence (P40763 whole entry): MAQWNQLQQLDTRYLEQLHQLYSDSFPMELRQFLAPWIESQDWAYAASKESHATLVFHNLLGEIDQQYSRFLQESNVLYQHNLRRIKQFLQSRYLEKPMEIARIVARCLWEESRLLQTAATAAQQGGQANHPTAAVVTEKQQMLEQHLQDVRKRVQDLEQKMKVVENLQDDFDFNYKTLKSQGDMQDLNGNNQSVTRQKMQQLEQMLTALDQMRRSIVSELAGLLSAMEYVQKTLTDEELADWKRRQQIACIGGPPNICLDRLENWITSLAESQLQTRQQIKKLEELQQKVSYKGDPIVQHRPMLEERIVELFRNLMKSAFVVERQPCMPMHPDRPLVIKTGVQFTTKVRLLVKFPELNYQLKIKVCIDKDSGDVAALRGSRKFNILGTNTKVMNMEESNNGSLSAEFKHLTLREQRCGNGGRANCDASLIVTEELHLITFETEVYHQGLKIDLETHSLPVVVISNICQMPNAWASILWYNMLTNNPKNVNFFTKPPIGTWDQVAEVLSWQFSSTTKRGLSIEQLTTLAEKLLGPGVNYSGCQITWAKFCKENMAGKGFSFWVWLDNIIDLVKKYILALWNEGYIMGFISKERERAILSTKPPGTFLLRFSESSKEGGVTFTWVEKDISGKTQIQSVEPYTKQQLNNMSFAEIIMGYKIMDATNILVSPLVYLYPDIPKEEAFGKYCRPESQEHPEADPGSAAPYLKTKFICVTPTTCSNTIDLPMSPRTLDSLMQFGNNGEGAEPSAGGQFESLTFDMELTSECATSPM
Method in brief: (§1)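 AD-293 or HeLa cells in DMEM/10% FBS stimulated with 20 pg/mL IFN-γ; compound treatment 24 h; luciferase activity measured in cell extracts; EC50 derived.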

[2] = target: T1, Signal transducer and activator of transcription 3; experiment: Inhibition of […] activation in human AD293 cells incubated […] for 16 hrs followed by compound addition measured after 4 hrs by luciferase reporter gene assay; assay type: cell-based
[3] = system: AD293; experiment: Cytotoxicity against human AD293 cells; assay type: cell-based; conditions: ad293
Method in brief: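 AD-293 or HeLa cells grown in high-glucose DMEM with 10% FBS and 1% penicillin-streptomycin; compound exposure 24 h; cytotoxicity reported as CC10.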

[4] = target: T1, Signal transducer and activator of transcription 3; experiment: Inhibition of IFNgamma-stimulated STAT3 activation in human HeLa cells incubated with IFNgamma for 16 hrs followed by compound addition measured after 24 hrs by luciferase reporter gene assay; assay type: cell-based; method in brief: as §1
[5] = target: T2, Signal transducer and activator of transcription 1-alpha/beta (Homo sapiens) (UniProt P42224); experiment: Inhibition of IFNgamma-stimulated STAT1 phosphorylation at Tyr701 residues in human AD293 cell lysates incubated with IFNgamma followed by compound addition at 10 uM by Western blot analysis
T2 sequence (whole entry): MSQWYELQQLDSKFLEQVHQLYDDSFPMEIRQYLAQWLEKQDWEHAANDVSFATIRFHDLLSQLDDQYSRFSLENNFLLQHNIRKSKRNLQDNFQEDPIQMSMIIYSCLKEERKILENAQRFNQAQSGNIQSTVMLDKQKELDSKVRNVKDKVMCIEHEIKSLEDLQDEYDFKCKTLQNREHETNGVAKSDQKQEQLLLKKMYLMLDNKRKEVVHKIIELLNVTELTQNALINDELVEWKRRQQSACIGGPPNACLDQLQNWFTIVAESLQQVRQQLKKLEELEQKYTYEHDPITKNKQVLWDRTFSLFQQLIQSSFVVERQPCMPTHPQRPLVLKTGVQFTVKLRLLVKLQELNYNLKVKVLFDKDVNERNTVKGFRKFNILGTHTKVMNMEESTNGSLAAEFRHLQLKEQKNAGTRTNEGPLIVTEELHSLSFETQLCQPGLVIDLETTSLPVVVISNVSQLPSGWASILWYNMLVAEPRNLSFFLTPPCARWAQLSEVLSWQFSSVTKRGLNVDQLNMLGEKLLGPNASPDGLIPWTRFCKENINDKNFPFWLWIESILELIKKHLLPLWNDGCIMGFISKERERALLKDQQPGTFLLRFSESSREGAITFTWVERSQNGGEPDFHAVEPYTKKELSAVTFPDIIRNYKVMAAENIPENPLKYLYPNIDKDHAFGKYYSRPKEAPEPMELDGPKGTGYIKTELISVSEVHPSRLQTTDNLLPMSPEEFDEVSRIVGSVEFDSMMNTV
Method in brief: (§2)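 AD-293 cells treated with 1 μg/mL IFN-γ alone or with compounds at 10 μM; phospho- and total STAT1 and STAT3 assessed by western blot; representative of at least three independent experiments.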

[6] = target: T1, Signal transducer and activator of transcription 3; experiment: Inhibition of IFNgamma-stimulated STAT3 phosphorylation at Tyr705 residues in human AD293 cell lysates incubated with IFNgamma followed by compound addition at 10 uM by Western blot analysis; method in brief: as §2
[7] = target: T1, Signal transducer and activator of transcription 3; experiment: Inhibition of DNA binding activity of STAT3 in human AD293 cells up to 40 uM; assay type: cell-based
Method in brief: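 STAT3 DNA binding measured with TransAM STAT family ELISA kit per manufacturer; competition control with threefold free oligo; mean ± SD of three separate experiments.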

[8] = system: Mus musculus; experiment: Antifibrotic activity in CCL4-induced acute liver damage Balb/c mouse model assessed as decrease in collagen deposition in liver at 30 mg/kg, po qd for 7 days measured after 16 hrs post CCL4 challenge by masson trichome staining based assay; assay type: functional, organism-based
Method in brief: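 Male BalB/C mice given oral 30 mg/kg daily for 7 days, then sc CCl4 (40% in olive oil, 10 ml/kg); sacrificed 16 h later; livers fixed in 10% formaldehyde, paraffin sections stained with H&E or Masson's trichrome, light microscopy, ≥3 sections per liver; n=5, two experiments.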

[9] = system: Mus musculus; experiment: Antifibrotic activity in CCL4-induced acute liver damage Balb/c mouse model assessed as decrease in alpha-SMA expression in areas surrounding blood vessels at 30 mg/kg, po qd for 7 days measured after 16 hrs post CCL4 challenge by masson trichome staining based assay; assay type: functional, organism-based; conditions: in the assay text read “immunohistochemistry” for “masson trichome staining based assay”
Method in brief: (§3)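 Liver sections from mice dosed orally 30 mg/kg daily 7 days then sc CCl4, killed 16 h after; H2O2 block, goat serum/BSA/gelatin blocking 1 h RT, primary antibody (α-SMA, Ki67, PCNA or STAT3) 4 °C overnight, HRP secondary, DAB, hematoxylin counterstain; >30 fields at 400× quantified; n=5.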

[10] = system: Mus musculus; experiment: Reduction in MMP9 mRNA expression level in CCL4-induced acute liver damage in Balb/c mouse at 30 mg/kg, po qd for 7 days measured after 16 hrs post CCL4 challenge by qRT-PCR method; assay type: functional, organism-based
Method in brief: (§4)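 Mice given 30 mg/kg orally once daily 7 days before sc CCl4 (40% in olive oil, 10 ml/kg); livers harvested 16 h later, PBS-washed, stored at −70 °C for RNA extraction and transcript quantification; n=5, two independent experiments.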

[11] = system: Mus musculus; experiment: Reduction in Col1a1 mRNA expression level in CCL4-induced acute liver damage in Balb/c mouse at 30 mg/kg, po qd for 7 days measured after 16 hrs post CCL4 challenge by qRT-PCR method; assay type: functional, organism-based; method in brief: as §4
[12] = system: Mus musculus; experiment: In vivo inhibition of STAT3 expression level in CCL4-induced acute liver damage in Balb/c mouse assessed as decrease in nuclear STAT3 phosphorylation at 30 mg/kg, po qd for 7 days measured after 16 hrs post CCL4 challenge by hematoxylin staining based immunohistochemistry method; assay type: functional, organism-based; method in brief: as §3
[13] = system: Mus musculus; experiment: Antiinflammatory activity in CCL4-induced acute liver damage Balb/c mouse model assessed as decrease in serum TGF-beta levels at 30 mg/kg, po qd for 7 days measured after 16 hrs post CCL4 challenge; assay type: functional, organism-based
Method in brief: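 BalB/C males dosed orally 30 mg/kg daily for 7 days, then sc CCl4 (40% in olive oil, 10 ml/kg); serum collected 16 h post-CCl4 after CO2 anaesthesia, stored at −70 °C until IL-6, MCP-1 or TGF-β analysis; n=5.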

[14] = system: Mus musculus; experiment: Reduction in SMAD4 mRNA expression level in liver of CCL4-induced acute liver damage in Balb/c mouse at 30 mg/kg, po qd for 7 days measured after 16 hrs post CCL4 challenge by qRT-PCR method; assay type: functional, organism-based; method in brief: as §4
[15] = target: T1, Signal transducer and activator of transcription 3; experiment: Inhibition of STAT3 in human AD293 cells assessed as decrease in TGFbeta-stimulated SMAD2/3 activation up to 10 uM incubated for 16 hrs by luciferase reporter gene assay relative to control; assay type: cell-based
Method in brief: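 AD-293 cells carrying SMAD2/3 promoter in pGL4.20 luciferase vector, stimulated with TGF-β 100 ng/ml for 16 h with compound up to 10 µM; luciferase activity measured in cell extracts.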

CC(C)(C)[Si](C)(C)O[C@@H]1COC(=O)/C1=C/C[C@@H]1[C@]2(CC[C@H]3[C@@]1(C)CCC(=O)[C@@]3(C)CO)CO2
pEC50 [1]: 5.22 | pEC50 [2]: < 5.00 | CC10 [3]: > 10 µM | pEC50 [4]: 5.23 | inhibition [5]: inactive | inhibition [6]: > 50% | inhibition [7]: inactive | Activity [8]: Active | Activity [9]: Active | Activity [10]: inactive | Activity [11]: inactive | inhibition [12]: Active | Activity [13]: Active | Activity [14]: inactive | inhibition [15]: < 50%
